The source made the active and inactive calls. The rule behind the calls is not given here.
Key:
Liver microsome = experiment: Drug metabolism in human liver microsomes assessed as 2-methylbenzaldehyde formation at 500 uM incubated for 1 hr in presence of GSH and NADPH and by LC-MS/MS based GSH trapping assay; assay type: ADME
[1] = target: Free fatty acid receptor 1 (Homo sapiens, UniProt O14842); experiment: Agonist activity at human GPR40 expressed in CHO cells assessed as calcium flux by FLIPR assay; assay type: functional, cell-based
Sequence of Free fatty acid receptor 1 (O14842 whole entry): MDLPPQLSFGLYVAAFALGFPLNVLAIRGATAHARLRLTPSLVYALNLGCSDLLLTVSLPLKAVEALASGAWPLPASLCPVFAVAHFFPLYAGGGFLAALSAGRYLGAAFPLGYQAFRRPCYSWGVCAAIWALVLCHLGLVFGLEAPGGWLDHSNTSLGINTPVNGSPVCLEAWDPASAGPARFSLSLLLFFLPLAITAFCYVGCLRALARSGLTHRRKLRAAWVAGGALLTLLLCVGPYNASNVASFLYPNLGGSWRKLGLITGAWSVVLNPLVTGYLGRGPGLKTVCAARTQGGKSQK

Homo sapiens [2] = organism: Homo sapiens; experiment: Selectivity for human GPR40 over phorbol ester receptor (unknown origin)
Homo sapiens [3] = organism: Homo sapiens; experiment: Selectivity for human GPR40 over EGF receptor (unknown origin)
Homo sapiens [4] = organism: Homo sapiens; experiment: Selectivity for human GPR40 over adrenergic alpha1A receptor (unknown origin)
Homo sapiens [5] = organism: Homo sapiens; experiment: Selectivity for human GPR40 over NET (unknown origin)
Rattus norvegicus [6] = experiment: Reduction in glucose excursion in ZDF rat at 0.03 mg/kg, po dosed 30 mins before glucose challenge by OGTT method; assay type: functional, organism-based; parameters: dose 0.03 mg/kg
Outline: (§1)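 Male Zucker diabetic fatty rats, 9 weeks old, n = 6 per group. Oral dose given 30 min before an oral glucose challenge of 2 g/kg. Plasma glucose and plasma insulin were followed over time after the challenge. Values are reported as mean ± standard error.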

Homo sapiens [7] = organism: Homo sapiens; experiment: Selectivity for human GPR40 over GABA transporter (unknown origin)
Homo sapiens [8] = organism: Homo sapiens; experiment: Selectivity for human GPR40 over adrenergic beta2 receptor (unknown origin)
Homo sapiens [9] = organism: Homo sapiens; experiment: Selectivity for human GPR40 over KATP channel (unknown origin)
Homo sapiens [10] = organism: Homo sapiens; experiment: Selectivity for human GPR40 over GCR (unknown origin)
Homo sapiens [11] = organism: Homo sapiens; experiment: Selectivity for human GPR40 over P2Y receptor (unknown origin)
Homo sapiens [12] = organism: Homo sapiens; experiment: Selectivity for human GPR40 over bradykinin B1 receptor (unknown origin)
[13] = target: T1, Peroxisome proliferator-activated receptor gamma (Homo sapiens) (UniProt P37231); experiment: Agonist activity at PPARgamma (unknown origin) up to 100 uM
T1 sequence (whole entry): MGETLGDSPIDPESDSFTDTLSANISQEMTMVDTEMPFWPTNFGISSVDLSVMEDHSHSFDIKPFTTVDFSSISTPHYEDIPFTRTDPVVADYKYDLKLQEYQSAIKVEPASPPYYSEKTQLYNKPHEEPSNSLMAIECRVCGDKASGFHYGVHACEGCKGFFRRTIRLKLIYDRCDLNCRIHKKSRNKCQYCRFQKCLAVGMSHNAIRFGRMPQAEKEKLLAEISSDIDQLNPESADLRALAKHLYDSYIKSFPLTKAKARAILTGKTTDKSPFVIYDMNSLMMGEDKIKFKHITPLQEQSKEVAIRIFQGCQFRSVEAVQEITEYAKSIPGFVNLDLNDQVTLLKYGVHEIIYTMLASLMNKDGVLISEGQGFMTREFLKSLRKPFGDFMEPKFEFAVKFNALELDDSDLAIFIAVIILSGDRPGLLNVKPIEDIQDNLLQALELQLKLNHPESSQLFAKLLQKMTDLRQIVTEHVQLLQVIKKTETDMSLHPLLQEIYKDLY

Homo sapiens [14] = organism: Homo sapiens; experiment: Selectivity for human GPR40 over dopamine D4.2 receptor (unknown origin)
Homo sapiens [15] = organism: Homo sapiens; experiment: Selectivity for human GPR40 over nAchR (unknown origin)
Homo sapiens [16] = organism: Homo sapiens; experiment: Selectivity for human GPR40 over central GABAA receptor muscimol binding site (unknown origin)
Homo sapiens [17] = organism: Homo sapiens; experiment: Selectivity for human GPR40 over delta opioid receptor (unknown origin)
Homo sapiens [18] = organism: Homo sapiens; experiment: Selectivity for human GPR40 over P2X receptor (unknown origin)
Homo sapiens [19] = organism: Homo sapiens; experiment: Selectivity for human GPR40 over NMDA receptor glycine binding site (unknown origin)
Homo sapiens [20] = organism: Homo sapiens; experiment: Selectivity for human GPR40 over IL1 receptor (unknown origin)
Homo sapiens [21] = organism: Homo sapiens; experiment: Selectivity for human GPR40 over sigma-1 receptor (unknown origin)
Homo sapiens [22] = organism: Homo sapiens; experiment: Selectivity for human GPR40 over endothelin ETA receptor (unknown origin)
Homo sapiens [23] = organism: Homo sapiens; experiment: Selectivity for human GPR40 over central GABAA receptor flunitrazepam binding site (unknown origin)
Homo sapiens [24] = organism: Homo sapiens; experiment: Selectivity for human GPR40 over kappa opioid receptor (unknown origin)
Homo sapiens [25] = organism: Homo sapiens; experiment: Selectivity for human GPR40 over kainate receptor (unknown origin)
Rattus norvegicus [26] = experiment: Increase in plasma insulin level in ZDF rat at 0.1 mg/kg, po dosed 30 mins before glucose challenge by OGTT method; assay type: functional, organism-based; parameters: dose 0.1 mg/kg; outline: as §1
Homo sapiens [27] = organism: Homo sapiens; experiment: Selectivity for human GPR40 over CysLT1 receptor (unknown origin)
Mus musculus [28] = organism: Mus musculus; experiment: Induction of glucose-stimulated insulin secretion in wild type mouse pancreatic islets; assay type: functional
Homo sapiens [29] = organism: Homo sapiens; experiment: Selectivity for human GPR40 over muscarinic M2 receptor (unknown origin)
Homo sapiens [30] = organism: Homo sapiens; experiment: Selectivity for human GPR40 over central GABAB1A receptor (unknown origin)
Homo sapiens [31] = organism: Homo sapiens; experiment: Selectivity for human GPR40 over 5HT3 receptor (unknown origin)
Homo sapiens [32] = organism: Homo sapiens; experiment: Selectivity for human GPR40 over GPR103 (unknown origin)
Homo sapiens [33] = organism: Homo sapiens; experiment: Selectivity for human GPR40 over adrenergic alpha2A receptor (unknown origin)
Homo sapiens [34] = organism: Homo sapiens; experiment: Selectivity for human GPR40 over NK1 receptor (unknown origin)
Homo sapiens [35] = organism: Homo sapiens; experiment: Selectivity for human GPR40 over endothelin ETB receptor (unknown origin)
Homo sapiens [36] = organism: Homo sapiens; experiment: Selectivity for human GPR40 over calcium channel L-type benzothiazepine binding site (unknown origin)
Homo sapiens [37] = organism: Homo sapiens; experiment: Selectivity for human GPR40 over DAT (unknown origin)
Homo sapiens [38] = organism: Homo sapiens; experiment: Selectivity for human GPR40 over EP4 receptor (unknown origin)
Homo sapiens [39] = organism: Homo sapiens; experiment: Selectivity for human GPR40 over muscarinic M1 receptor (unknown origin)
Homo sapiens [40] = organism: Homo sapiens; experiment: Selectivity for human GPR40 over calcium channel L-type dihydropyridine binding site (unknown origin)
Homo sapiens [41] = organism: Homo sapiens; experiment: Selectivity for human GPR40 over NMDA receptor phencyclidine binding site (unknown origin)
Homo sapiens [42] = organism: Homo sapiens; experiment: Selectivity for human GPR40 over histamine H1 receptor (unknown origin)
Homo sapiens [43] = organism: Homo sapiens; experiment: Selectivity for human GPR40 over adrenergic alpha1D receptor (unknown origin)
Homo sapiens [44] = organism: Homo sapiens; experiment: Selectivity for human GPR40 over nAchR alpha1 bungarotoxin binding site (unknown origin)
Rattus norvegicus [45] = experiment: Reduction in glucose excursion in ZDF rat at 0.1 mg/kg, po dosed 30 mins before glucose challenge by OGTT method; assay type: functional, organism-based; parameters: dose 0.1 mg/kg; outline: as §1
Homo sapiens [46] = organism: Homo sapiens; experiment: Selectivity for human GPR40 over adenosine A3 receptor (unknown origin)
Homo sapiens [47] = organism: Homo sapiens; experiment: Selectivity for human GPR40 over ERalpha (unknown origin)
Homo sapiens [48] = organism: Homo sapiens; experiment: Selectivity for human GPR40 over rolipram binding receptor (unknown origin)
Homo sapiens [49] = organism: Homo sapiens; experiment: Selectivity for human GPR40 over muscarinic M3 receptor (unknown origin)
Homo sapiens [50] = organism: Homo sapiens; experiment: Selectivity for human GPR40 over adenosine A1 receptor (unknown origin)
Homo sapiens [51] = organism: Homo sapiens; experiment: Selectivity for human GPR40 over MT1 receptor (unknown origin)
Homo sapiens [52] = organism: Homo sapiens; experiment: Selectivity for human GPR40 over bradykinin B2 receptor (unknown origin)
Homo sapiens [53] = organism: Homo sapiens; experiment: Selectivity for human GPR40 over dopamine D2S receptor (unknown origin)
Homo sapiens [54] = organism: Homo sapiens; experiment: Selectivity for human GPR40 over mu opioid receptor (unknown origin)
Homo sapiens [55] = organism: Homo sapiens; experiment: Selectivity for human GPR40 over PAF receptor (unknown origin)
Homo sapiens [56] = organism: Homo sapiens; experiment: Selectivity for human GPR40 over sodium channel site 2 (unknown origin)
Homo sapiens [57] = organism: Homo sapiens; experiment: Selectivity for human GPR40 over histamine H3 receptor (unknown origin)
Homo sapiens [58] = organism: Homo sapiens; experiment: Selectivity for human GPR40 over human ERG channel
Homo sapiens [59] = organism: Homo sapiens; experiment: Selectivity for human GPR40 over adenosine A2A receptor (unknown origin)
Homo sapiens [60] = organism: Homo sapiens; experiment: Selectivity for human GPR40 over androgen receptor (unknown origin)
Homo sapiens [61] = organism: Homo sapiens; experiment: Selectivity for human GPR40 over neuropeptide YY2 receptor (unknown origin)
Homo sapiens [62] = organism: Homo sapiens; experiment: Selectivity for human GPR40 over central imidazoline I2 receptor (unknown origin)
Homo sapiens [63] = organism: Homo sapiens; experiment: Selectivity for human GPR40 over neuropeptide YY1 receptor (unknown origin)
Homo sapiens [64] = organism: Homo sapiens; experiment: Selectivity for human GPR40 over SERT (unknown origin)
Homo sapiens [65] = organism: Homo sapiens; experiment: Selectivity for human GPR40 over adrenergic alpha1B receptor (unknown origin)
Homo sapiens [66] = organism: Homo sapiens; experiment: Selectivity for human GPR40 over sigma-2 receptor (unknown origin)
Homo sapiens [67] = organism: Homo sapiens; experiment: Selectivity for human GPR40 over histamine H2 receptor (unknown origin)
Homo sapiens [68] = organism: Homo sapiens; experiment: Selectivity for human GPR40 over dopamine D3 receptor (unknown origin)
Homo sapiens [69] = organism: Homo sapiens; experiment: Selectivity for human GPR40 over dopamine D1 receptor (unknown origin)
Homo sapiens [70] = organism: Homo sapiens; experiment: Selectivity for human GPR40 over thyroid receptor receptor (unknown origin)
Mus musculus [71] = organism: Mus musculus; experiment: Induction of glucose-stimulated insulin secretion in GPR40 knock out mouse pancreatic islets; assay type: functional
Homo sapiens [72] = organism: Homo sapiens; experiment: Selectivity for human GPR40 over adrenergic beta1 receptor (unknown origin)
Homo sapiens [73] = organism: Homo sapiens; experiment: Selectivity for human GPR40 over 5HT1A receptor (unknown origin)

CCOC(CC(=O)O)c1ccc(OCc2ccccc2C)cc1 (racemic)
Drug metabolism (Liver microsome): metabolite_detected

CCOc1cccc2c1CC[C@H]2Oc1ccc([C@H](CC(=O)O)OCC)cc1
EC50 [1]: 0.063 µM

CCO[C@@H](CC(=O)O)c1ccc(O[C@H]2CCc3c2cccc3C(F)(F)F)cc1
EC50 [1]: 0.019 µM

CCO[C@@H](CC(=O)O)c1ccc(OCc2ccc(Cl)c(Cl)c2)cc1
EC50 [1]: 0.0039 µM

CCO[C@@H](CC(=O)O)c1ccc(O[C@@H]2CCc3c2cccc3C(F)(F)F)cc1
Selectivity ratio (Homo sapiens [2]): > 100 | Selectivity ratio (Homo sapiens [3]): > 100 | Selectivity ratio (Homo sapiens [4]): > 100 | Selectivity ratio (Homo sapiens [5]): > 100 | Activity (Rattus norvegicus [6]): Active | Selectivity ratio (Homo sapiens [7]): > 100 | Selectivity ratio (Homo sapiens [8]): > 100 | Selectivity ratio (Homo sapiens [9]): > 100 | Selectivity ratio (Homo sapiens [10]): > 100 | Selectivity ratio (Homo sapiens [11]): > 100 | Selectivity ratio (Homo sapiens [12]): > 100 | Activity [13]: inactive | Selectivity ratio (Homo sapiens [14]): > 100 | Selectivity ratio (Homo sapiens [15]): > 100 | Selectivity ratio (Homo sapiens [16]): > 100 | Selectivity ratio (Homo sapiens [17]): > 100 | Selectivity ratio (Homo sapiens [18]): > 100 | Selectivity ratio (Homo sapiens [19]): > 100 | Selectivity ratio (Homo sapiens [20]): > 100 | Selectivity ratio (Homo sapiens [21]): > 100 | Selectivity ratio (Homo sapiens [22]): > 100 | Selectivity ratio (Homo sapiens [23]): > 100 | Selectivity ratio (Homo sapiens [24]): > 100 | Selectivity ratio (Homo sapiens [25]): > 100 | Activity (Rattus norvegicus [26]): Active | Selectivity ratio (Homo sapiens [27]): > 100 | Activity (Mus musculus [28]): Active | Selectivity ratio (Homo sapiens [29]): > 100 | Selectivity ratio (Homo sapiens [30]): > 100 | Selectivity ratio (Homo sapiens [31]): > 100 | Selectivity ratio (Homo sapiens [32]): > 100 | Selectivity ratio (Homo sapiens [33]): > 100 | Selectivity ratio (Homo sapiens [34]): > 100 | Selectivity ratio (Homo sapiens [35]): > 100 | Selectivity ratio (Homo sapiens [36]): > 100 | Selectivity ratio (Homo sapiens [37]): > 100 | Selectivity ratio (Homo sapiens [38]): > 100 | Selectivity ratio (Homo sapiens [39]): > 100 | Selectivity ratio (Homo sapiens [40]): > 100 | Selectivity ratio (Homo sapiens [41]): > 100 | Selectivity ratio (Homo sapiens [42]): > 100 | Selectivity ratio (Homo sapiens [43]): > 100 | Selectivity ratio (Homo sapiens [44]): > 100 | Activity (Rattus norvegicus [45]): Active | Selectivity ratio (Homo sapiens [46]): > 100 | Selectivity ratio (Homo sapiens [47]): > 100 | Selectivity ratio (Homo sapiens [48]): > 100 | Selectivity ratio (Homo sapiens [49]): > 100 | EC50 [1]: 0.0037 µM | Selectivity ratio (Homo sapiens [50]): > 100 | Selectivity ratio (Homo sapiens [51]): > 100 | Selectivity ratio (Homo sapiens [52]): > 100 | Selectivity ratio (Homo sapiens [53]): > 100 | Selectivity ratio (Homo sapiens [54]): > 100 | Selectivity ratio (Homo sapiens [55]): > 100 | Selectivity ratio (Homo sapiens [56]): > 100 | Selectivity ratio (Homo sapiens [57]): > 100 | Selectivity ratio (Homo sapiens [58]): > 100 | Selectivity ratio (Homo sapiens [59]): > 100 | Selectivity ratio (Homo sapiens [60]): > 100 | Selectivity ratio (Homo sapiens [61]): > 100 | Selectivity ratio (Homo sapiens [62]): > 100 | Selectivity ratio (Homo sapiens [63]): > 100 | Selectivity ratio (Homo sapiens [64]): > 100 | Selectivity ratio (Homo sapiens [65]): > 100 | Selectivity ratio (Homo sapiens [66]): > 100 | Selectivity ratio (Homo sapiens [67]): > 100 | Selectivity ratio (Homo sapiens [68]): > 100 | Selectivity ratio (Homo sapiens [69]): > 100 | Selectivity ratio (Homo sapiens [70]): > 100 | Activity (Mus musculus [71]): inactive | Selectivity ratio (Homo sapiens [72]): > 100 | Selectivity ratio (Homo sapiens [73]): > 100

CCO[C@H](CC(=O)O)c1ccc(O[C@@H]2CCc3c2cccc3C(F)(F)F)cc1
EC50 [1]: 0.33 µM

CCO[C@@H](CC(=O)O)c1ccc(O[C@@H]2CCc3c(Cl)cccc32)cc1
EC50 [1]: 0.005 µM

CCO[C@@H](CC(=O)O)c1ccc(O[C@@H]2CCc3ccccc32)cc1
EC50 [1]: 0.031 µM

CCO[C@H](CC(=O)O)c1ccc(OCc2ccc(Cl)c(Cl)c2)cc1
EC50 [1]: 0.36 µM
